Test results from ChEMBL document CHEMBL1138854, “Synthesis and antitumor activity of guanylhydrazones from 6-(2,4-dichloro-5-nitrophenyl)imidazo[2,1-b]thiazoles and 6-pyridylimidazo[2,1-b]thiazoles(1)” (2006).
Active and inactive are the calls of the source. The calls are words filed in the database; no cut-off is given here.

How the values were obtained:
[1] = Antitumor activity against leukemia cell lines of the NCI60 panel; assay type: functional; conditions: Homo sapiens; for TGI: read-out: pTGI (converted)
How it was run: (§1)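 Run by NCI in the 60-cell-line panel (details in Supporting Information). Highest concentration 10^-4 M unless noted (one case 10-2.6 M). Values expressed as -log molar concentration giving 50% growth inhibition (pGI50), total cytostasis (pTGI) or 50% cell kill (pLC50); only values >4.00 reported; mean graph midpoint is the calculated panel mean.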

[2] = system: NSCLC; test: Antitumor activity against NSCLC cell lines of the NCI60 panel; assay type: functional; conditions: Homo sapiens; for TGI: read-out: pTGI (converted); how it was run: as §1
[3] = Antitumor activity against colon cell lines of the NCI60 panel; assay type: functional; conditions: Homo sapiens; for TGI: read-out: pTGI (converted); how it was run: as §1
[4] = Antitumor activity against CNS cell lines of the NCI60 panel; assay type: functional; conditions: Homo sapiens; for TGI: read-out: pTGI (converted); how it was run: as §1
[5] = Antitumor activity against melanoma cell lines of the NCI60 panel; assay type: functional; conditions: Homo sapiens; for TGI: read-out: pTGI (converted); how it was run: as §1
[6] = Antitumor activity against ovarian cell lines of the NCI60 panel; assay type: functional; conditions: Homo sapiens; for TGI: read-out: pTGI (converted); how it was run: as §1
[7] = Antitumor activity against renal cell lines of the NCI60 panel; assay type: functional, Homo sapiens; conditions: Homo sapiens, renal; how it was run: as §1
[8] = Antitumor activity against prostate cell lines of the NCI60 panel; assay type: functional; conditions: Homo sapiens; for TGI: read-out: pTGI (converted); how it was run: as §1
[9] = Antitumor activity against breast cell lines of the NCI60 panel; assay type: functional; conditions: Homo sapiens; for TGI: read-out: pTGI (converted); how it was run: as §1
[10] = system: HL-60; test: Mitochondrial potential in HL60 cells assessed as decrease in ATP level at 0.5 uM; assay type: functional, cell-based; conditions: Homo sapiens
[11] = target: T1, S-adenosylmethionine decarboxylase proenzyme (Homo sapiens) (UniProt P17707); test: Inhibition of SAMDC in HL60 cells by release of radioactive CO2 from [14C-carboxyl]S-adenosylmethionine; conditions: HL-60
T1 sequence (whole entry): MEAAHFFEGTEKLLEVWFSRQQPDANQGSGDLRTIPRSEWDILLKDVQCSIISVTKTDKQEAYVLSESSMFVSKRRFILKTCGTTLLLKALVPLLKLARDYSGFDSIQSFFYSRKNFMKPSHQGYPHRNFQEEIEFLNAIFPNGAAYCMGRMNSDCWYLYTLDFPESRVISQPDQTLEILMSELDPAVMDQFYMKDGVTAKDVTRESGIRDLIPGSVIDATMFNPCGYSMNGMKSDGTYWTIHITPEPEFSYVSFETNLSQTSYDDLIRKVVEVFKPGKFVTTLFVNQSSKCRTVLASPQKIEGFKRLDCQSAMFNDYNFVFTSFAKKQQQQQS

CCc1cn2c(/C=N/NC(=N)N)c(-c3cc([N+](=O)[O-])c(Cl)cc3Cl)nc2s1
GI50 [1]: 0.933 µM
TGI [1]: 3.24 µM
GI50 [2]: 1.7 µM
TGI [2]: 3.16 µM
GI50 [3]: 1.38 µM
TGI [3]: 2.95 µM
GI50 [4]: 1.45 µM
TGI [4]: 2.82 µM
GI50 [5]: 1.51 µM
TGI [5]: 2.82 µM
GI50 [6]: 1.58 µM
TGI [6]: 3.09 µM
GI50 [7]: 1.51 µM
GI50 [8]: 1.58 µM
TGI [8]: 3.09 µM
GI50 [9]: 1.66 µM
TGI [9]: 4.27 µM

Cc1cn2c(/C=N/NC(=N)N)c(-c3cccnc3)nc2s1
GI50 [1]: 4.79 µM
TGI [1]: 51.3 µM
GI50 [2]: 13.8 µM
TGI [2]: 36.3 µM
GI50 [3]: 5.62 µM
TGI [3]: 20.9 µM
GI50 [4]: 12 µM
TGI [4]: 28.2 µM
GI50 [5]: 10.2 µM
TGI [5]: 25.7 µM
GI50 [6]: 15.8 µM
TGI [6]: 36.3 µM
GI50 [7]: 9.55 µM
GI50 [8]: 6.92 µM
TGI [8]: 24.5 µM
GI50 [9]: 7.08 µM
TGI [9]: 22.4 µM

N=C(N)N/N=C/c1c(-c2ccccn2)nc2sc(Cl)cn12
GI50 [1]: 4.37 µM
TGI [1]: 13.2 µM
GI50 [2]: 8.71 µM
TGI [2]: 18.6 µM
GI50 [3]: 7.08 µM
TGI [3]: 15.1 µM
GI50 [4]: 5.62 µM
TGI [4]: 11.5 µM
GI50 [5]: 7.76 µM
TGI [5]: 15.1 µM
GI50 [6]: 7.08 µM
TGI [6]: 14.5 µM
GI50 [7]: 7.94 µM
TGI ([7]; read-out: pTGI (converted)): 15.1 µM
GI50 [8]: 9.33 µM
TGI [8]: 17.8 µM
GI50 [9]: 8.91 µM
TGI [9]: 20.9 µM

N=C(N)N/N=C/c1c(-c2ccc(Cl)c([N+](=O)[O-])c2)nc2n1CCS2
GI50 [1]: 3.09 µM
TGI [1]: 13.2 µM
GI50 [2]: 10.5 µM
TGI [2]: 38.9 µM
GI50 [3]: 6.61 µM
TGI [3]: 17.4 µM
GI50 [4]: 6.92 µM
TGI [4]: 25.7 µM
GI50 [5]: 8.32 µM
TGI [5]: 24 µM
GI50 [6]: 9.77 µM
TGI [6]: 30.9 µM
GI50 [7]: 10 µM
GI50 [8]: 6.61 µM
TGI [8]: 20.9 µM
GI50 [9]: 11.5 µM
TGI [9]: 27.5 µM

N=C(N)N/N=C/c1c(-c2ccncc2)nc2sc(Cl)cn12
Activity [10]: inactive
GI50 [1]: 3.8 µM
TGI [1]: 11.7 µM
GI50 [2]: 6.76 µM
TGI [2]: 17 µM
GI50 [3]: 8.13 µM
TGI [3]: 27.5 µM
GI50 [4]: 7.76 µM
TGI [4]: 20 µM
GI50 [5]: 5.89 µM
TGI [5]: 13.8 µM
GI50 [6]: 10.2 µM
TGI [6]: 20.9 µM
GI50 [7]: 6.61 µM
GI50 [8]: 17.4 µM
TGI [8]: 33.1 µM
GI50 [9]: 13.2 µM
TGI [9]: 40.7 µM
Activity [11]: inactive
